Source: ChEMBL document CHEMBL1275265, “Synthesis and biological evaluation of N-antipyrine-4-substituted amino-3-chloromaleimide derivatives” (Eur J Med Chem, 2010)
Values after ≈ are worked out from the molar mass of the structure shown. Active and inactive are the calls of the source. The calls are words filed in the database; no cut-off is given here.

Assays:
[1] = system: Salmonella typhimurium; assay: Antibacterial activity against Salmonella Typhimurium ATCC 14028 at < 100 ug/mL by agar dilution method; assay type: functional, organism-based; settings: Salmonella enterica subsp. enterica serovar Typhimurium
Method in brief: (§1)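 Agar dilution on 1 mL Mueller-Hinton agar slants. Compounds were serially two-fold diluted in DMSO (final DMSO ≤2%) to give 10–100 µg/mL in the medium. Bacteria were grown on MHA at 35 °C for 24 h, suspended in 0.86% saline at 1.5 × 10^8 cell/mL (0.5 McFarland), and 1 µL was added per slant. Slants were incubated at 35 °C. Drug-free blank included; each assay run three times; MIC recorded.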

[2] = system: Proteus mirabilis; assay: Antibacterial activity against Proteus mirabilis ATCC 25933 at < 100 ug/mL by agar dilution method; assay type: functional, organism-based; method in brief: as §1
[3] = system: Aspergillus flavus; assay: Antifungal activity against Aspergillus flavus ATCC 9170 by agar dilution method; assay type: functional, organism-based
Method in brief: (§2)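 Filamentous fungi (hyalohyphomycetes, dermatophytes) were grown on SDA. Spore suspensions were set to 1.0–5.0 × 10^6 spores/mL by hemocytometer count. 1 µL was inoculated onto 1 mL SDA slants holding compound at 10–100 µg/mL (two-fold DMSO dilutions, final DMSO ≤2%), then incubated at 28–30 °C. Drug-free blank and ketoconazole control included; repeated three times; MIC determined.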

[4] = system: Aspergillus niger; assay: Antifungal activity against Aspergillus niger ATCC 9092 by agar dilution method; assay type: functional, organism-based; method in brief: as §2
[5] = system: Microsporum canis; assay: Antifungal activity against Microsporum canis C112 by agar dilution method; assay type: functional, organism-based; method in brief: as §2
[6] = system: Candida albicans; assay: Antifungal activity against Candida albicans ATCC 10231 by agar dilution method; assay type: functional, organism-based
Method in brief: (§3)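 Yeasts were grown on Sabouraud dextrose agar and adjusted to 1.0–5.0 × 10^6 cell/mL (0.5 McFarland). Agar dilution used 1 mL SDA slants holding two-fold DMSO dilutions of compound at 10–100 µg/mL, with final DMSO ≤2%. 1 µL of inoculum was added per slant, then incubated at 35 °C. Drug-free blank and ketoconazole positive control included; triplicate runs; MIC read.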

[7] = system: Pichia kudriavzevii; assay: Antifungal activity against Candida krusei ATCC 6582 by agar dilution method; assay type: functional, organism-based; method in brief: as §3
[8] = system: Staphylococcus saprophyticus; assay: Antibacterial activity against Staphylococcus saprophyticus ATCC 35552 at < 100 ug/mL by agar dilution method; assay type: functional, organism-based; method in brief: as §1
[9] = system: Streptococcus agalactiae; assay: Antibacterial activity against Streptococcus agalactiae ATCC 13813 at < 100 ug/mL by agar dilution method; assay type: functional; method in brief: as §1
[10] = system: Pseudomonas aeruginosa; assay: Antibacterial activity against Pseudomonas aeruginosa ATCC 27853 at < 100 ug/mL by agar dilution method; assay type: functional, organism-based; method in brief: as §1
[11] = system: Staphylococcus aureus; assay: Antibacterial activity against Staphylococcus aureus ATCC 6538P at < 100 ug/mL by agar dilution method; assay type: functional, organism-based; method in brief: as §1
[12] = system: Aspergillus fumigatus; assay: Antifungal activity against Aspergillus fumigatus ATCC 26934 by agar dilution method; assay type: functional; method in brief: as §2
[13] = system: Cryptococcus neoformans; assay: Antifungal activity against Cryptococcus neoformans ATCC 32264 by agar dilution method; assay type: functional; method in brief: as §3
[14] = system: Nannizzia gypsea; assay: Antifungal activity against Microsporum gypseum C115 by agar dilution method; assay type: functional; method in brief: as §2
[15] = system: Rhizopus; assay: Antifungal activity against Rhizopus CL35 by agar dilution method; assay type: functional; method in brief: as §2
[16] = system: Trichophyton mentagrophytes; assay: Antifungal activity against Trichophyton mentagrophytes ATCC 9972 by agar dilution method; assay type: functional; method in brief: as §2
[17] = system: Trichophyton rubrum; assay: Antifungal activity against Trichophyton rubrum C137 by agar dilution method; assay type: functional; method in brief: as §2
[18] = system: Bacillus cereus; assay: Antibacterial activity against Bacillus cereus ATCC 14579 at < 100 ug/mL by agar dilution method; assay type: functional; method in brief: as §1
[19] = system: Bacillus subtilis; assay: Antibacterial activity against Bacillus subtilis ATCC 23858 at < 100 ug/mL by agar dilution method; assay type: functional, organism-based; method in brief: as §1
[20] = system: Enterobacter cloacae; assay: Antibacterial activity against Enterobacter cloacae ATCC 35030 at < 100 ug/mL by agar dilution method; assay type: functional, organism-based; method in brief: as §1
[21] = system: Escherichia coli; assay: Antibacterial activity against Escherichia coli ATCC 11775 at < 100 ug/mL by agar dilution method; assay type: functional, organism-based; method in brief: as §1
[22] = Toxicity in Artemia salina assessed as mortality after 24 hrs; assay type: organism-based; settings: in vivo
Method in brief: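 Artemia salina hatched at pH 9.0 (Na2CO3), 25 °C, strong aeration, continuous light (2000 Lux). Phototropic nauplii were collected about 12 h after hatching, and groups of 10 were exposed per well to various compound concentrations for 24 h. Survivors were counted and % deaths calculated.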

[23] = system: Mus musculus; assay: Antinociceptive activity in Swiss mouse assessed as inhibition of acetic acid-induced writhing at 10 mg/kg, ip administered 30 mins before acetic acid challenge measured after 20 mins relative to control; assay type: functional; settings: route intraperitoneal
Method in brief: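 Mice were given 10 mg/kg i.p. in Tween 80/0.9% NaCl (Tween ≤5%) 30 min before i.p. 0.6% acetic acid, at 20–22 °C. Abdominal constrictions plus hind-limb stretching were counted cumulatively over 20 min in individual funnels. Groups of six, randomized and blinded. Inhibition was calculated versus vehicle controls (10 ml/kg i.p.); ANOVA with Dunnett's test.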

## Cc1c(N2C(=O)C(Cl)=C(Nc3ccccc3)C2=O)c(=O)n(-c2ccccc2)n1C
[1]
  Activity: inactive
[2]
  Activity: inactive
[3]
  Activity: Active
[4]
  Activity: Active
[5]
  Activity: Active
[6]
  Activity: Active
[7]
  Activity: Active
[8]
  Activity: inactive
[9]
  Activity: inactive
[10]
  Activity: inactive
[11]
  Activity: inactive
[12]
  MIC: > 100 µg/mL
[13]
  MIC: > 100 µg/mL
[14]
  MIC: > 100 µg/mL
[15]
  MIC: 80 µg/mL (≈ 196 µM)
[16]
  MIC: > 100 µg/mL
[17]
  MIC: > 100 µg/mL
[18]
  Activity: inactive
[19]
  Activity: inactive
[20]
  Activity: inactive
[21]
  Activity: inactive
[22]
  LC50 at 24 h: > 1000 µg/mL
[23]
  inhibition in vivo at 10 mg/kg: 71.6%

## Cc1c(N2C(=O)C(Cl)=C(Nc3ccc(Cl)c(Cl)c3)C2=O)c(=O)n(-c2ccccc2)n1C
[1]
  Activity: inactive
[2]
  Activity: inactive
[3]
  Activity: Active
[4]
  Activity: Active
[5]
  Activity: Active
[6]
  Activity: Active
[7]
  Activity: Active
[8]
  Activity: inactive
[9]
  Activity: inactive
[10]
  Activity: inactive
[11]
  Activity: inactive
[12]
  MIC: > 100 µg/mL
[13]
  MIC: > 100 µg/mL
[14]
  MIC: 100 µg/mL (≈ 209 µM)
[15]
  MIC: 80 µg/mL (≈ 167 µM)
[16]
  MIC: > 100 µg/mL
[17]
  MIC: > 100 µg/mL
[18]
  Activity: inactive
[19]
  Activity: inactive
[20]
  Activity: inactive
[21]
  Activity: inactive
[22]
  LC50 at 24 h: > 1000 µg/mL
[23]
  inhibition in vivo at 10 mg/kg: 75%

## Cc1c(N2C(=O)C(Cl)=C(NCc3ccccc3)C2=O)c(=O)n(-c2ccccc2)n1C
[1]
  Activity: inactive
[2]
  Activity: inactive
[3]
  Activity: Active
[4]
  Activity: Active
[5]
  Activity: Active
[6]
  Activity: Active
[7]
  Activity: Active
[8]
  Activity: inactive
[9]
  Activity: inactive
[10]
  Activity: inactive
[11]
  Activity: inactive
[12]
  MIC: 100 µg/mL (≈ 236 µM)
[13]
  MIC: 40 µg/mL (≈ 94.6 µM)
[14]
  MIC: > 100 µg/mL
[15]
  MIC: > 100 µg/mL
[16]
  MIC: 100 µg/mL (≈ 236 µM)
[17]
  MIC: 100 µg/mL (≈ 236 µM)
[18]
  Activity: inactive
[19]
  Activity: inactive
[20]
  Activity: inactive
[21]
  Activity: inactive
[22]
  LC50 at 24 h: > 1000 µg/mL
[23]
  inhibition in vivo at 10 mg/kg: 35.4%

## CCc1ccc(NC2=C(Cl)C(=O)N(c3c(C)n(C)n(-c4ccccc4)c3=O)C2=O)cc1
[1]
  Activity: inactive
[2]
  Activity: inactive
[3]
  Activity: Active
[4]
  Activity: Active
[5]
  Activity: Active
[6]
  Activity: Active
[7]
  Activity: Active
[8]
  Activity: inactive
[9]
  Activity: inactive
[10]
  Activity: inactive
[11]
  Activity: inactive
[12]
  MIC: > 100 µg/mL
[13]
  MIC: > 100 µg/mL
[14]
  MIC: 100 µg/mL (≈ 229 µM)
[15]
  MIC: > 100 µg/mL
[16]
  MIC: > 100 µg/mL
[17]
  MIC: > 100 µg/mL
[18]
  Activity: inactive
[19]
  Activity: inactive
[20]
  Activity: inactive
[21]
  Activity: inactive
[22]
  LC50 at 24 h: > 1000 µg/mL
[23]
  inhibition in vivo at 10 mg/kg: 49.5%
